# Experimental data collected from several papers.
# Lines come from different studies, so protocols differ. pKd: −log10 of the molar value.
# Nectin-4: Nectin-4 (Homo sapiens, UniProt Q96NY8)
# UCK1: UCK1 (Homo sapiens, UniProt Q9HA47)
# PIK3C2B: Phosphatidylinositol 4-phosphate 3-kinase C2 domain-containing subunit beta (PIK3C2B, Homo sapiens, UniProt O00750)
SMILES,target,test,conditions,pKd
NC(=O)c1ncn([C@@H]2O[C@H](COP(=O)(O)O)[C@@H](O)[C@H]2O)c1N,"Adenylosuccinate lyase (ADSL, Homo sapiens, UniProt P30566, R303C)","binding, ITC",,3.91
CCCC[C@@H]1NC(=O)[C@H](Cc2ccc(O)cc2)NC(=O)[C@@H]2CCCN2C(=O)[C@H](CC(=O)O)NC(=O)[C@H](C)NC(=O)[C@H](Cc2ccccc2)NC(=O)[C@@H]2CSCCC(=O)N3CN(CN(C3)C(=O)CCSC[C@@H](C(=O)N[C@@H](C)C(N)=O)NC1=O)C(=O)CCSC[C@H](NC(C)=O)C(=O)N[C@@H](CC(C)(C)C)C(=O)N1CCC[C@H]1C(=O)N[C@@H](CCC(=O)O)C(=O)N[C@H](CCCCNC(=O)CCc1cn(CCOCCOCCOCCOCCOCCC(=O)N[C@H]3CSCCC(=O)N4CN5CN(C4)C(=O)CCSC[C@H](NC(=O)[C@@H](CC(=O)O)NC(=O)[C@H](Cc4cccc6ccccc46)NC(=O)[C@@H]4CCCN4C3=O)C(=O)N[C@@H](CCSC)C(=O)N[C@@H](CCCCNC(=N)N)C(=O)N[C@@H](CC(=O)O)C(=O)N[C@@H](Cc3c[nH]c4ccccc34)C(=O)N[C@@H](CO)C(=O)N[C@@H]([C@@H](C)O)C(=O)N3CCC[C@H]3C(=O)N3C[C@H](O)C[C@H]3C(=O)N[C@@H](Cc3c[nH]c4ccccc34)C(=O)N[C@H](C(N)=O)CSCCC5=O)nn1)C(=O)N1CCC[C@H]1C(=O)N[C@@H](Cc1ccc(O)cc1)C(=O)N2,Nectin-4,"binding, SPR",,8.74
[N-]=[N+]=N[C@@H]1[C@H](O)[C@@H](CO)O[C@H]1n1ccc(=O)[nH]c1=O,UCK1,"binding, fluorescence",,6.74
Cc1nc(NC(=O)N2CCC[C@H]2C(N)=O)sc1-c1ccnc(C(C)(C)C(F)(F)F)c1,PIK3C2B,"binding, competition with immobilised ligand",,6.50
CCCCc1nc2cc(/C=C/C(=O)NO)ccc2n1CCN(CC)CC,"Histone deacetylase 2 (HDAC2, Homo sapiens, UniProt Q92769)",cell-free assay,,5.89
C=CC(=O)N1CCC(C(=O)N(C)CC(=O)N2CCN(c3nc(-c4cnc(N)nc4C(F)F)nc(N4CCOCC4)n3)CC2)CC1,PIK3C2B,"binding, competition with immobilised ligand",,6.81
O=c1ccn([C@@H]2O[C@H](CO)[C@@H](O)[C@H]2O)c(=O)[nH]1,UCK1,"binding, fluorescence",,7.25
Cc1cc(Nc2cc3ncccc3c(N[C@@H]3C[C@H]4CC[C@@H](C3)N4CCC#N)n2)n[nH]1,"Mitogen-activated protein kinase kinase kinase 3 (MAP3K3, Homo sapiens, UniProt Q99759)","binding, competition with immobilised ligand",,7.00
CCCCCC(C)=O,"Or85b (Drosophila melanogaster, UniProt Q9VHQ7)","binding, MST",,~6.10
CCCC[C@@H]1NC(=O)[C@H](Cc2ccc(O)cc2)NC(=O)[C@@H]2CCCN2C(=O)[C@H](CC(=O)O)NC(=O)[C@H](C)NC(=O)[C@H](Cc2ccccc2)NC(=O)[C@@H]2CSCCC(=O)N3CN(CN(C3)C(=O)CCSC[C@@H](C(=O)N[C@@H](CNC(=O)CCc3cn(CCOCCOCCOCCOCCOCCOCCOCCOCCOCCOCCOCCOCCC(=O)NCCC(=O)N(C)CC(=O)N(C)CC(=O)N(C)CC(=O)N(C)CC(=O)N(C)CC(=O)N(C)CC(=O)N(C)CC(=O)N(C)CC(=O)N(C)CC(=O)N(C)CC(=O)NCCCC[C@@H]4NC(=O)[C@H](Cc5cccc6ccccc56)NC(=O)[C@@H]5CCCN5C(=O)[C@@H](NC(C)=O)CSCCC(=O)N5CN6CN(C5)C(=O)CCSC[C@H](NC4=O)C(=O)N[C@@H](CCSC)C(=O)N[C@@H](CCCCNC(=N)N)C(=O)N[C@@H](CC(=O)O)C(=O)N[C@@H](Cc4c[nH]c5ccccc45)C(=O)N[C@@H](CO)C(=O)N[C@@H]([C@@H](C)O)C(=O)N4CCC[C@H]4C(=O)N4C[C@H](O)C[C@H]4C(=O)N[C@@H](Cc4c[nH]c5ccccc45)C(=O)N[C@H](C(N)=O)CSCCC6=O)nn3)C(N)=O)NC1=O)C(=O)CCSC[C@H](NC(C)=O)C(=O)N[C@@H](CC(C)(C)C)C(=O)N1CCC[C@H]1C(=O)N[C@@H](CCC(=O)O)C(=O)N[C@H](C)C(=O)N1CCC[C@H]1C(=O)N[C@@H](Cc1ccc(O)cc1)C(=O)N2,Nectin-4,"binding, SPR",,8.70
CC(=O)N[C@H](C(=O)N[C@H](C(=O)N[C@@H](Cc1ccccc1)C(=O)N[C@H](C(=O)N[C@@H](CO)C(=O)N[C@@H](Cc1c[nH]c2ccccc12)C(=O)N[C@@H](CCC(=O)O)C(=O)N[C@@H](CCC(=O)O)C(=O)N[C@@H](Cc1ccc(O)cc1)C(=O)N[C@@H](CC(C)C)C(=O)N[C@@H](CC(=O)O)C(=O)N[C@@H](Cc1c[nH]c2ccccc12)C(=O)N[C@H](C(N)=O)C(C)C)[C@@H](C)O)C(C)C)[C@@H](C)O,"Proprotein convertase subtilisin/kexin type 9 (PCSK9, Homo sapiens, UniProt Q8NBP7)","binding, SPR",,6.18
CC(=O)N[C@H](C(=O)N1C[C@H](O)C[C@H]1C(=O)NCc1ccc(-c2scnc2C)cc1)C(C)(C)SCCCCCCNC(=O)C[C@@H]1N=C(c2ccc(Cl)cc2)c2c(sc(C)c2C)-n2c(C)nnc21,"Bromodomain-containing protein 3, BD2 (BRD3, Homo sapiens, UniProt Q15059)","binding, ITC",,7.41
NC(=O)C1=CN([C@@H]2O[C@H](COP(=O)(O)OP(=O)(O)OC[C@H]3O[C@@H](n4cnc5c(N)ncnc54)[C@H](OP(=O)(O)O)[C@@H]3O)[C@@H](O)[C@H]2O)C=CC1,"ZMO1885 (Zymomonas mobilis, UniProt Q5NLA1, Y343W)",binding,,3.15
Nc1ncnc2c1ncn2[C@@H]1O[C@H](COP(=O)(O)O)[C@@H](O)[C@H]1O,"Adenylosuccinate lyase (ADSL, Homo sapiens, UniProt P30566)","binding, ITC",,4.27
Cc1cnc(-c2ccc(-c3ccc(NC(=O)Nc4c(F)cc(F)cc4F)cc3F)c3c2C(=O)NC3)[nH]1,"Aurora kinase B (AURKB, Homo sapiens, UniProt Q96GD4)","binding, competition with immobilised ligand",,8.51
CC#CC(=O)N1CC[C@@H](n2cc(-c3ccc(Oc4c(F)cccc4F)cc3)c3c(N)n[nH]c(=O)c32)C1,"Tyrosine-protein kinase TXK (TXK, Homo sapiens, UniProt P42681)","binding, competition with immobilised ligand",,6.87
CCCN1CCN(c2ccc(-c3cncc(Cl)c3N3CCC4(CCNC4=O)CC3)cc2)CC1,"Serine/threonine-protein kinase 16 (STK16, Homo sapiens, UniProt O75716)",cell-free assay,lysate,4.71
